Test results reported in ChEMBL document CHEMBL4041520, “Novel pyrimidine-2,4-dione-1,2,3-triazole and furo[2,3-d]pyrimidine-2-one-1,2,3-triazole hybrids as potential anti-cancer agents: Synthesis, computational and X-ray analysis and biological evaluation” (Eur J Med Chem, 2017).

What was measured:
[1] = system: A549; test: Antiproliferative activity against human A549 cells after 72 hrs by MTT assay; format: functional, cell-based; conditions: A549, 72 h
Outline: (§1)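 Monolayers grown in DMEM with 10% FBS and 2 mM L-glutamine at 37 °C, 5% CO2. Cells seeded at 5000 per well on day 0. Compounds added in five 10-fold dilutions (0.01–100 µM), DMSO ≤0.1%, for 72 h. MTT absorbance converted to percentage growth versus untreated wells. IC50 by linear regression of the dose-response curve; highest concentration reported when not reached. Quadruplicate points, three experiments.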

[2] = system: HepG2; test: Antiproliferative activity against human HepG2 cells after 72 hrs by MTT assay; format: functional, cell-based; conditions: HepG2, 72 h; outline: as §1
[3] = system: CFPAC-1; test: Antiproliferative activity against human CFPAC-1 cells after 72 hrs by MTT assay; format: functional, cell-based; conditions: CFPAC-1, 72 h; outline: as §1
[4] = system: HeLa; test: Antiproliferative activity against human HeLa cells after 72 hrs by MTT assay; format: functional, cell-based; outline: as §1
[5] = system: SW-620; test: Antiproliferative activity against human SW620 cells after 72 hrs by MTT assay; format: functional, cell-based; conditions: SW-620, 72 h; outline: as §1
[6] = system: WI-38; test: Antiproliferative activity against human WI38 cells after 72 hrs by MTT assay; format: cell-based; conditions: WI-38, 72 h; outline: as §1

Structure (SMILES)	IC50 [1] [µM]	IC50 [2] [µM]	IC50 [3] [µM]	IC50 [4] [µM]	IC50 [5] [µM]	IC50 [6] [µM]
CCCCCCC#Cc1c(CCCCCC)oc2nc(=O)n(Cc3cn(Cc4ccccc4)nn3)cc12	21.9	25.8	27.3	23.4	32.6	23.4
CCCCCc1ccc(C#Cc2c(-c3ccc(CCCCC)cc3)oc3nc(=O)n(Cc4cn(Cc5ccccc5)nn4)cc23)cc1	> 100	> 100	> 100	73	> 100	2.65
O=c1nc2oc(C3CC3)c(C#CC3CC3)c2cn1Cc1cn(-c2ccc(Cl)cc2)nn1	39	39.2	35.4	16.1	36.9	3.15
O=c1nc2oc(CCCCl)cc2cn1Cc1cn(-c2ccc(F)cc2)nn1	68.4	14.6	6.49	6.99	> 100	< 0.01
O=c1nc2oc(C3CC3)cc2cn1Cc1cn(-c2ccc(Cl)cc2)nn1	61	> 100	> 100	> 100	> 100	> 100
O=c1nc2oc(CCCCl)cc2cn1Cc1cn(-c2ccccc2F)nn1	69.8	79.8	81.8	66.5	> 100	76.5
O=c1[nH]c(=O)n(Cc2cn(-c3ccc(F)cc3)nn2)cc1I	78.8	> 100	83.7	7.2	> 100	3.78
O=c1[nH]c(=O)n(Cc2cn(-c3ccccc3F)nn2)cc1I	95.1	> 100	> 100	> 100	> 100	73.1
O=c1c(I)cn(Cc2cn(-c3ccc(F)cc3)nn2)c(=O)n1Cc1cn(-c2ccc(F)cc2)nn1	78.7	53.5	51.2	41.9	94.8	< 0.01
CCCCCc1ccc(C#Cc2c(-c3ccc(CCCCC)cc3)oc3nc(=O)n(Cc4cn(-c5ccccc5F)nn4)cc23)cc1	38.6	72.5	> 100	9	57.1	7.34
O=c1nc2oc(CCCCl)cc2cn1Cc1cn(Cc2ccccc2)nn1	27.9	27.6	23.5	9.58	75.5	5.2
CCCCCCC#Cc1c(CCCCCC)oc2nc(=O)n(Cc3cn(-c4ccc(F)cc4)nn3)cc12	> 100	> 100	> 100	> 100	> 100	> 100
O=c1nc2oc(C3CC3)c(C#CC3CC3)c2cn1Cc1cn(Cc2ccccc2)nn1	4.81	2.67	4.59	6.51	9.72	0.29
O=c1nc2oc(CCCCl)c(C#CCCCCl)c2cn1Cc1cn(Cc2ccccc2)nn1	26.9	25.5	32.8	25.4	33.9	17.6
C#CCn1c(=O)c(I)cn(Cc2cn(-c3ccc(F)cc3)nn2)c1=O	3.06	5.11	4.21	4.5	6.63	< 0.01
O=c1[nH]c(=O)n(Cc2cn(-c3ccc(Cl)cc3)nn2)cc1I	50.6	> 100	77.2	6.79	34.6	< 0.01

Structure (SMILES)	IC50 [1] [µM]	IC50 [2] [µM]	IC50 [3] [µM]	IC50 [4] [µM]	IC50 [5] [µM]	IC50 [6] [µM]
O=c1nc2oc(CCCCl)c(C#CCCCCl)c2cn1Cc1cn(-c2ccc(F)cc2)nn1	39.4	36.9	95.8	41.8	69.6	0.07
CCCCCCC#Cc1c(CCCCCC)oc2nc(=O)n(Cc3cn(-c4ccc(Cl)cc4)nn3)cc12	> 100	> 100	> 100	> 100	> 100	> 100
O=c1nc2oc(CCCCl)cc2cn1Cc1cn(-c2ccc(Cl)cc2)nn1	52	89.8	> 100	60.2	> 100	72.5
O=c1[nH]cc(F)c(=O)[nH]1 [FLUOROURACIL]	2.8		0.14	8.81	0.08	0.94
CCCCCCc1cc2cn(Cc3cn(Cc4ccccc4)nn3)c(=O)nc2o1	51	68.7	67	59.4	93.5	62.8
O=c1nc2oc(C3CC3)c(C#CC3CC3)c2cn1Cc1cn(-c2ccccc2F)nn1	38.3	39.1	54.5	51.2	49.1	45.9
CCCCCc1ccc(C#Cc2c(-c3ccc(CCCCC)cc3)oc3nc(=O)n(Cc4cn(-c5ccc(Cl)cc5)nn4)cc23)cc1	> 100	> 100	> 100	> 100	> 100	> 100
C#CCn1c(=O)c(I)cn(Cc2cn(-c3ccccc3F)nn2)c1=O	56.2	> 100	> 100	> 100	> 100	0.16
CCCCCCc1cc2cn(Cc3cn(-c4ccccc4F)nn3)c(=O)nc2o1	> 100	> 100	> 100	> 100	> 100	69.2
O=c1nc2oc(C3CC3)cc2cn1Cc1cn(Cc2ccccc2)nn1	45	49.1	48.5	50	54.7	29.7
C#CCn1c(=O)c(I)cn(Cc2cn(-c3ccc(Cl)cc3)nn2)c1=O	4.69	13.1	5.53	4.74	18.3	0.04
O=c1c(I)cn(Cc2cn(Cc3ccccc3)nn2)c(=O)n1Cc1cn(Cc2ccccc2)nn1	41.3	5.77	> 100	15.1	> 100	< 0.01
O=c1c(I)cn(Cc2cn(-c3ccccc3F)nn2)c(=O)n1Cc1cn(-c2ccccc2F)nn1	53.4	36.1	55.9	49.8	> 100	2.22
O=c1nc2oc(CCCCl)c(C#CCCCCl)c2cn1Cc1cn(-c2ccc(Cl)cc2)nn1	> 100	72.5	> 100	> 100	> 100	> 100
O=c1c(I)cn(Cc2cn(-c3ccc(Cl)cc3)nn2)c(=O)n1Cc1cn(-c2ccc(Cl)cc2)nn1	71.1	> 100	> 100	96.5	> 100	0.03
O=c1[nH]c(=O)n(Cc2cn(Cc3ccccc3)nn2)cc1I	> 100	> 100	> 100	> 100	> 100	55.2
